Values after ≈ are worked out from the molar mass of the structure shown. A value given as a limit tells only on which side of the number the result lay.

MIC90 and Stability data for 9 compounds are collected here from ChEMBL document CHEMBL3808330, “Peroxide Natural Products from Plakortis zyggompha and the Sponge Association Plakortis halichondrioides-Xestospongia deweerdtae: Antifungal Activity against Cryptococcus gattii” (J Nat Prod, 2016).

For data set [1], the system named is Cryptococcus neoformans. Briefly: Antifungal activity against Cryptococcus grubii after 48 hrs by microbroth dilution method. In kind it is functional. Summed up:
(§1)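 Microbroth dilution per CLSI protocol in antibiotic medium 3; growth read as optical density at 590 nm in microplate wells; MIC90 reported. C. albicans ATCC 14503; C. krusei patient isolate from UC Davis clinical microbiology; C. gattii and C. grubii strains gifted from UC Davis.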

The test system of data set [2] is Pichia kudriavzevii. Briefly: Antifungal activity against fluconazole-resistant Candida krusei after 48 hrs by microbroth dilution method. It is filed as functional. The essentials:
as §1

The test system of data set [3] is Candida albicans. Briefly: Antifungal activity against Candida albicans ATCC 14503 after 48 hrs by microbroth dilution method. It is filed as functional. The settings on record: ATCC 14503, 48 h. Summed up: as §1
Data set [4] relates to Cryptococcus gattii species complex. Briefly: Antifungal activity against Cryptococcus gattii after 48 hrs by microbroth dilution method. It is filed as functional, Cryptococcus bacillisporus. The essentials:
as §1

A short description of data set [5]: Drug degradation in presence of 3-tert-butyl-4-hydroxy-5-methylphenyl sulfide at -20 degC after 12 hrs by 1H-NMR spectroscopic method. In kind it is physicochemical.
Data set [6] is described as follows: Drug degradation in presence of 3-tert-butyl-4-hydroxy-5-methylphenyl sulfide at -20 degC after 48 hrs by 1H-NMR spectroscopic method. It is filed as physicochemical.
The nature of data set [7]: Stability assessed as drug degradation under ambient conditions by 1H-NMR spectroscopic method. It is filed as physicochemical.

Consider `CCCCC[C@]1(CC)C[C@H](CC)[C@H](CC(=O)O)OO1`, for which the MIC90 in data set [1] worked out at 26 µM (≈ 7.08 µg/mL); in data set [2], 10 µM (≈ 2.72 µg/mL); in data set [3], 27 µM (≈ 7.35 µg/mL); in data set [4], 36 µM (≈ 9.81 µg/mL).
For the compound `CCCCC[C@]1(CC)C[C@H](CC)[C@@H]([C@H](O)C(=O)O)O1`, the MIC90 in data set [3] and in data set [4] was more than 100 µM each time.
In the case of `CCCCCC[C@]1(CC)C[C@H](CC)[C@H](CC(=O)OC)OO1`, the MIC90 in data set [3] and in data set [4] was more than 100 µM in each case.
Take `CCCCCC[C@]1(CC)C[C@H](CC)[C@H](CC(=O)O)OO1`: the MIC90 in data set [1] was found to be 6 µM (≈ 1.72 µg/mL); in data set [2], 4.3 µM (≈ 1.23 µg/mL); in data set [3] it was 22 µM (≈ 6.3 µg/mL); in data set [4] it was 9.6 µM (≈ 2.75 µg/mL).
Regarding `CCCCC[C@]1(CC)C[C@H](CC)[C@H](CC(=O)OC)OO1`, the MIC90 in data set [3] and in data set [4] was more than 100 µM in each case.
Take `CC(=C\Cc1ccccc1)/C=C(\C)C[C@@H](C)C[C@@]1(C)C[C@@](C)(/C=C/C(=O)O)OO1`: the Stability entry is “Stable” in data set [5], “Unstable” in data set [6] and “Unstable” in data set [7]. Moreover, the MIC90 in data set [3] and in data set [4] was more than 100 µM each time.
As for `CC(=C\Cc1ccccc1)/C=C(\C)C[C@@H](C)C[C@@]1(C)C[C@@](C)(CC(=O)O)OO1`, the Stability entry in data set [5] was “Stable”; in data set [6], “Unstable”; in data set [7], “Unstable”. The MIC90 in data set [3] and in data set [4] was more than 100 µM each time.
For `C/C(=C\C=C\Cc1ccccc1)C[C@@H](C)C[C@@]1(C)C[C@@](C)(/C=C/C(=O)O)OO1`, the Stability result was “Stable” in data set [5], “Unstable” in data set [6] and “Unstable” in data set [7]. For the same compound, the MIC90 in data set [3] and in data set [4] was more than 100 µM in each case.
As for `C[C@H](CCCCCCCCCc1ccccc1)C[C@]1(C)C[C@H](C)[C@H](CC(=O)O)OO1`, the MIC90 in data set [1] turned out to be 3.4 µM (≈ 1.42 µg/mL); in data set [2], 2.7 µM (≈ 1.13 µg/mL); in data set [3], 13 µM (≈ 5.44 µg/mL); in data set [4] it was 2.4 µM (≈ 1 µg/mL).
